Calls of active or inactive are those of the source. The calls are words filed in the database; no cut-off is given here.
Experiments:
[1] = system: Rattus norvegicus; experiment: Antiinflammatory activity in rat assessed as inhibition of carrageenan-induced paw oedema at 50 mg/kg after 1 hr by plethysmography relative to control; assay type: functional
Summary of the method: (§1)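 0.1 ml of 1% carrageenan was injected subplantar into the right hind paw. Paw volume was measured plethysmographically immediately and at 1, 2, 3 and 4 h; oedema is the volume difference. Test compounds were dosed at 50 mg/kg b.w., with diclofenac sodium 50 mg/kg as reference. Percent inhibition was calculated against the saline control group. N = 5, mean ± SEM, ANOVA.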

[2] = system: Rattus norvegicus; experiment: Antiinflammatory activity in rat assessed as inhibition of carrageenan-induced paw oedema at 50 mg/kg after 4 hrs by plethysmography relative to controlchallenge by plethysmography; assay type: functional; summary of the method: as §1
[3] = system: Rattus norvegicus; experiment: Antiinflammatory activity in rat assessed as inhibition of carrageenan-induced paw oedema at 50 mg/kg after 3 hrs by plethysmography relative to control; assay type: functional; summary of the method: as §1
[4] = system: Rattus norvegicus; experiment: Antiinflammatory activity in rat assessed as inhibition of carrageenan-induced paw oedema at 50 mg/kg after 2 hrs by plethysmography relative to control; assay type: functional; summary of the method: as §1
[5] = system: Mus musculus; experiment: Analgesic activity in Swiss albino mouse assessed as protection against acetic acid-induced wriths at 50 mg/kg, po administered 30 mins prior acetic acid challenge measured for 10 mins; assay type: functional
Summary of the method: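 Adult Swiss albino mice (20-25 g) were used, with N = 5 per group. Wriths were counted for 10 min, starting 5 min after acetic acid injection, on day 1 as each mouse's control. Next day, 50 mg/kg was given orally 30 min before acetic acid. Diclofenac sodium was the standard. Protection = […] × 100 from group means. Analysis: mean ± SEM, one-way ANOVA, Tukey-Kramer.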

[6] = system: Mus musculus; experiment: Analgesic activity in Swiss albino mouse assessed as inhibition of acetic acid-induced writhing at 50 mg/kg, po administered 30 mins prior acetic acid-induction measured after 1 hr by tail immersion method; assay type: functional, organism-based; parameters: dose 50 mg/kg
[7] = system: Mus musculus; experiment: Analgesic activity in Swiss albino mouse assessed as inhibition of acetic acid-induced writhing at 50 mg/kg, po administered 30 mins prior acetic acid-induction measured after 1 to 2 hrs by tail immersion method; assay type: functional, organism-based; parameters: dose 50 mg/kg
[8] = system: Mus musculus; experiment: Analgesic activity in Swiss albino mouse assessed as inhibition of acetic acid-induced writhing at 50 mg/kg, po administered 30 mins prior acetic acid-induction measured after 2 hrs by tail immersion method; assay type: functional, organism-based; parameters: dose 50 mg/kg

CC(=O)c1c(NNc2ccc(Br)cc2)cc(C)oc1=O
inhibition in vivo at 50 mg/kg [1]: 46.8% | inhibition in vivo at 50 mg/kg [2]: 18.6% | inhibition in vivo at 50 mg/kg [3]: 40.4% | inhibition in vivo at 50 mg/kg [4]: 47.2% | inhibition in vivo at 50 mg/kg [5]: 53.1%

CC(=O)c1c(NNc2nc(C)cc(C)n2)cc(C)oc1=O
inhibition in vivo at 50 mg/kg [1]: 59.5% | inhibition in vivo at 50 mg/kg [2]: 42.2% | Activity [6]: Active | inhibition in vivo at 50 mg/kg [3]: 55.6% | inhibition in vivo at 50 mg/kg [4]: 61.8% | inhibition in vivo at 50 mg/kg [5]: 64.9%

CC(=O)c1c(NNc2ccc(Cl)cc2)cc(C)oc1=O
inhibition in vivo at 50 mg/kg [1]: 54.4% | inhibition in vivo at 50 mg/kg [2]: 28.4% | inhibition in vivo at 50 mg/kg [3]: 58.6% | inhibition in vivo at 50 mg/kg [4]: 57.3% | inhibition in vivo at 50 mg/kg [5]: 75.1%

CC(=O)c1c(NNc2ccccc2)cc(C)oc1=O
inhibition in vivo at 50 mg/kg [1]: 59.5% | inhibition in vivo at 50 mg/kg [2]: 52% | Activity [6]: Active | inhibition in vivo at 50 mg/kg [3]: 55.6% | inhibition in vivo at 50 mg/kg [4]: 57.3% | inhibition in vivo at 50 mg/kg [5]: 49.8%

COc1ccc(NNc2cc(C)oc(=O)c2C(C)=O)cc1
inhibition in vivo at 50 mg/kg [1]: 50% | inhibition in vivo at 50 mg/kg [2]: 24.5% | inhibition in vivo at 50 mg/kg [3]: 44.4% | inhibition in vivo at 50 mg/kg [4]: 49.4% | inhibition in vivo at 50 mg/kg [5]: 59.2%

Cc1cc2nn(-c3ccccc3)c(C)c2c(=O)o1
inhibition in vivo at 50 mg/kg [1]: 57% | inhibition in vivo at 50 mg/kg [2]: 43.1% | Activity [6]: Active | inhibition in vivo at 50 mg/kg [3]: 52.5% | inhibition in vivo at 50 mg/kg [4]: 55% | inhibition in vivo at 50 mg/kg [5]: 50.2% | Activity [7]: Active

Cc1ccc(-n2nc3cc(C)oc(=O)c3c2C)cc1
inhibition in vivo at 50 mg/kg [1]: 63.3% | Activity [8]: Active | inhibition in vivo at 50 mg/kg [2]: 41.7% | inhibition in vivo at 50 mg/kg [3]: 54% | inhibition in vivo at 50 mg/kg [4]: 58.4% | inhibition in vivo at 50 mg/kg [5]: 69.4%

CC(=O)c1c(NNc2nc3ccccc3s2)cc(C)oc1=O
inhibition in vivo at 50 mg/kg [1]: 64.6% | inhibition in vivo at 50 mg/kg [2]: 49% | Activity [6]: Active | inhibition in vivo at 50 mg/kg [3]: 54.5% | inhibition in vivo at 50 mg/kg [4]: 58.4% | inhibition in vivo at 50 mg/kg [5]: 65.3% | Activity [7]: Active

Cc1cc2nn(-c3ccc(Br)cc3)c(C)c2c(=O)o1
inhibition in vivo at 50 mg/kg [1]: 59.5% | inhibition in vivo at 50 mg/kg [2]: 38.2% | inhibition in vivo at 50 mg/kg [3]: 49.5% | inhibition in vivo at 50 mg/kg [4]: 50.6% | inhibition in vivo at 50 mg/kg [5]: 44.9% | Activity [7]: Active

O=C(O)Cc1ccccc1Nc1c(Cl)cccc1Cl [DICLOFENAC SODIUM]
inhibition in vivo at 50 mg/kg [1]: 70.9% | inhibition in vivo at 50 mg/kg [2]: 66.7% | inhibition in vivo at 50 mg/kg [3]: 69.7% | inhibition in vivo at 50 mg/kg [4]: 67.4% | inhibition in vivo at 50 mg/kg [5]: 77.5%

CC(=O)c1c(NNc2ccc([N+](=O)[O-])cc2)cc(C)oc1=O
inhibition in vivo at 50 mg/kg [1]: 53.2% | inhibition in vivo at 50 mg/kg [2]: 44.1% | inhibition in vivo at 50 mg/kg [3]: 45.5% | inhibition in vivo at 50 mg/kg [4]: 55% | inhibition in vivo at 50 mg/kg [5]: 47.3%

COc1ccc(-n2nc3cc(C)oc(=O)c3c2C)cc1
inhibition in vivo at 50 mg/kg [1]: 64.6% | inhibition in vivo at 50 mg/kg [2]: 42.2% | inhibition in vivo at 50 mg/kg [3]: 57.6% | inhibition in vivo at 50 mg/kg [4]: 53.9% | inhibition in vivo at 50 mg/kg [5]: 75.9%

Cc1cc2nn(-c3nc(-c4ccccc4)cs3)c(C)c2c(=O)o1
inhibition in vivo at 50 mg/kg [1]: 67.1% | inhibition in vivo at 50 mg/kg [2]: 52.9% | inhibition in vivo at 50 mg/kg [3]: 62.6% | inhibition in vivo at 50 mg/kg [4]: 59.5% | inhibition in vivo at 50 mg/kg [5]: 70.2% | Activity [7]: Active

CC(=O)c1c(NNc2ccc(C)cc2)cc(C)oc1=O
inhibition in vivo at 50 mg/kg [1]: 60.1% | inhibition in vivo at 50 mg/kg [2]: 50% | Activity [6]: Active | inhibition in vivo at 50 mg/kg [3]: 59.6% | inhibition in vivo at 50 mg/kg [4]: 53.4% | inhibition in vivo at 50 mg/kg [5]: 70.2%

CC(=O)c1c(NNc2cc(C)c3ccccc3n2)cc(C)oc1=O
inhibition in vivo at 50 mg/kg [1]: 51.9% | Activity [8]: Active | inhibition in vivo at 50 mg/kg [2]: 51% | Activity [6]: Active | inhibition in vivo at 50 mg/kg [3]: 55.6% | inhibition in vivo at 50 mg/kg [4]: 55% | inhibition in vivo at 50 mg/kg [5]: 75% | Activity [7]: Active

Cc1cc2nn(-c3ccc(Cl)cc3)c(C)c2c(=O)o1
inhibition in vivo at 50 mg/kg [1]: 58.2% | inhibition in vivo at 50 mg/kg [2]: 38.2% | inhibition in vivo at 50 mg/kg [3]: 56.6% | inhibition in vivo at 50 mg/kg [4]: 59.5% | inhibition in vivo at 50 mg/kg [5]: 65.3%

CC(=O)c1c(NNc2nc(-c3ccccc3)cs2)cc(C)oc1=O
inhibition in vivo at 50 mg/kg [1]: 51.9% | Activity [8]: Active | inhibition in vivo at 50 mg/kg [2]: 23.5% | inhibition in vivo at 50 mg/kg [3]: 45.5% | inhibition in vivo at 50 mg/kg [4]: 48.3% | inhibition in vivo at 50 mg/kg [5]: 51.4%

Source: ChEMBL document CHEMBL1949650, “Design, synthesis, computational and biological evaluation of some new hydrazino derivatives of DHA and pyranopyrazoles” (2012)
